Measured values from ChEMBL document CHEMBL1148795 (J Med Chem, 2007).
The source made the active and inactive calls. The calls are words filed in the database; no cut-off is given here.

What was measured:
[1] = Metabolic stability in rat plasma; format: ADME, cell-free
In short: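 Compounds were incubated in reconstituted rat plasma (two lots, checked with a control compound), with 1,1-diphenylethylene as internal standard. Aliquot supernatants were analysed by HPLC with UV detection. Half-lives came from regression fits of concentration versus time and were averaged over at least two replicates.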

[2] = test system: Human immunodeficiency virus 2; assay: Antiviral activity against HIV2 ROD in human MT4 cells by MTT assay
[3] = Cytotoxicity against human CEM-SS cells by MTT assay; format: cell-based
[4] = test system: Human immunodeficiency virus 1; assay: Antiviral activity against HIV1 RF in human CEM-SS cells by XTT assay; format: functional, organism-based; conditions: for EC50: Human immunodeficiency virus 1, RF
[5] = target: Human immunodeficiency virus type 1 reverse transcriptase (Human immunodeficiency virus 1, UniProt Q72547); assay: Inhibition of HIV1 reverse transcriptase
[6] = Cytotoxicity against human MT4 cells by MTT assay; format: cell-based
[7] = test system: Human immunodeficiency virus 1; assay: Antiviral activity against HIV1 with RT Y181C mutation; format: functional, organism-based
In short: (§1)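 Cytoprotection assay in CEM-SS cells infected with HIV-1 strains engineered to carry the NNRTI-resistance RT mutation (K103N or Y181C). Activity is expressed as the EC50 for protection of the cells from virus-induced cytopathic effect.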

[8] = test system: Human immunodeficiency virus 1; assay: Antiviral activity against HIV1 3B in human MT4 cells by MTT assay; conditions: for EC50: Human immunodeficiency virus 1, 3B
[9] = test system: Human immunodeficiency virus 1; assay: Antiviral activity against HIV1 with RT K103N mutation; format: functional, organism-based; in short: as §1

Row | Structure (SMILES) | half-life [1] [h] | EC50 ([2]; Human immunodeficiency virus 2, ROD) [µM] | CC50 [3] [µM] | EC50 [4] [µM] | IC50 [5] [µM] | CC50 [6] [µM] | EC50 [7] [µM] | EC50 [8] [µM] | EC50 [9] [µM] | Activity [2] | Activity [4] | Activity [8]
1 | COc1c(C)cc(/C(=C/CCc2nnc(C)o2)c2ccc3oc(=O)n(C)c3c2)cc1C(=O)SC | 12.3 | 4.7 | 5.9 | 0.6 | 2.6 | 12 | > 100 | 0.69 | 1 |  |  | 
2 | COc1c(C)cc(/C(=C/CCCc2nnc(C)o2)c2ccc(C#N)cc2)cc1C(=O)SC | 0.692 |  | 4.8 |  | 0.45 | 7.6 | > 100 |  | > 50 | inactive | inactive | inactive
3 | COC(=O)c1cc(/C(=C\CCc2nnc(C)o2)c2cc(C)c3onc(OC)c3c2)cc(C)c1OC | 5.52 |  | 2.8 | 0.36 | 0.39 | 6.4 | > 100 | 0.42 | 0.8 | inactive |  | 
